Activity calls are given as the source filed them. The calls are words filed in the database; no cut-off is given here. Numbered stars: 1 amine (or outer) side, 2 acyl side, 3 side chain; on linkers, the order of the positions; unused ones are H or OH. Square brackets hold non-standard residues; d marks the D form. Peptide text beside a SMILES is read from it. GABA(3S-Bn) = O=C(C[C@@H](CN[*:1])Cc1ccccc1)[*:2]; GABA(3R-Bn) = O=C(C[C@H](CN[*:1])Cc1ccccc1)[*:2]
Legend:
[1] = test system: Blood; assay: Inhibition of LPS-induced TNFalpha secretion in human whole blood cells at 25 ug/ml by immune assay; format: functional
In short: (§1)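 Venous blood from a single donor was diluted 10× in RPMI-1640 and stimulated with E. coli LPS 1 μg/mL, serotype 0:111:B4. Compounds were added at 5 or 25 μg/mL, with DMSO dilutions as controls. After overnight culture, supernatants were frozen at −20 °C. TNF-α was then measured by ELISA.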

[2] = test system: PBMC; assay: Antiproliferative activity against human PBMC assessed as inhibition of PHA-induced proliferation at 1 to 100 ug/ml; format: functional, cell-based
In short: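 Human PBMC from a single donor were isolated on a ficoll gradient and plated at 2×10^5 cells/well in RPMI-1640 with 10% FCS. Stimulation was PHA 5 μg/mL. Compounds were tested at 1, 10 and 100 μg/mL, with DMSO dilutions as control. After 4 days, proliferation was read by MTT. Result is mean OD of quadruplicate wells ± SE.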

[3] = test system: PBMC; assay: Cytotoxicity against human PBMC cells at 1 to 100 ug/ml after 24 hrs by MTT assay; format: cell-based
In short: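 Human PBMC from a single donor were plated at 3×10^5/well in RPMI-1640 with 10% FCS. Compounds at 1, 10 or 100 μg/mL were added for 24 h. Viability was read by MTT and expressed as percent viable cells versus matching DMSO controls.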

[4] = Retention time of the compound; format: physicochemical
[5] = test system: Blood; assay: Stimulation of LPS-induced TNFalpha secretion in human whole blood cells at 5 ug/ml by immuno assay; format: functional, cell-based; in short: as §1
[6] = test system: Blood; assay: Stimulation of LPS-induced TNFalpha secretion in human whole blood cells at 25 ug/ml by immuno assay; format: functional, cell-based; in short: as §1
[7] = test system: Blood; assay: Inhibition of LPS-induced TNFalpha secretion in human whole blood cells at 5 ug/ml by immune assay; format: functional; in short: as §1
[8] = test system: Mus musculus; assay: Immunosuppressive effect in ovalbumin-induced mouse delayed type hypersensitivity model assessed as inhibition of DTH reaction at 100 ug, ip treated 2 hrs before ovalbumin sensitization; format: functional
In short: (§2)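 CBA mice were sensitized s.c. at tail base with 5 μg OVA in complete Freund's adjuvant. After 4 days they were challenged with 50 μg OVA in incomplete adjuvant in hind foot pads. Swelling was measured by caliper 24 h later. Unsensitized challenged mice gave background. Compounds in DMSO/saline were given i.p. 2 h before sensitization or 2 h before elicitation, with solvent controls. Result: 5 mice/group, DTH units (10^-2 cm) ± SE.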

[9] = test system: Mus musculus; assay: Immunosuppressive effect in ovalbumin-induced mouse delayed type hypersensitivity model assessed as inhibition of DTH reaction at 100 ug, ip treated 2 hrs before elicitation of DTH reaction with secoond dose of antigen; format: functional, organism-based; in short: as §2

| SMILES | inhibition [1] | inhibition [2] | Activity [3] | Retention_time [4] [min] | Activity [5] | Activity [6] | inhibition [7] | inhibition [8] | inhibition (INH) [8] [%] | inhibition [9] | inhibition at 25 µg/mL [1] [%] | inhibition at 5 µg/mL [7] [%] |
| --- | --- | --- | --- | --- | --- | --- | --- | --- | --- | --- | --- | --- |
| CC[C@H](C)[C@H](N)C(=O)N[C@H](C(=O)N[C@@H](CC(C)C)C(=O)N[C@H](C(=O)N1CCC[C@H]1C(=O)N1CCC[C@H]1C(=O)N[C@@H](Cc1ccccc1)C(=O)NC[C@@H](CC(=O)N[C@@H](CC(C)C)C(=O)O)Cc1ccccc1)C(C)C)[C@@H](C)CC (H-IILVPPF[GABA(3R-Bn)]L-OH) | Active | inactive | Non-toxic | 14.168 |  |  |  |  |  |  |  |  |
| CC[C@H](C)[C@H](N)C(=O)N[C@H](C(=O)N[C@@H](CC(C)C)C(=O)N[C@H](C(=O)N1CCC[C@H]1C(=O)N1CCC[C@H]1C(=O)N[C@@H](Cc1ccccc1)C(=O)NC[C@H](CC(=O)N[C@@H](CC(C)C)C(=O)O)Cc1ccccc1)C(C)C)[C@@H](C)CC (H-IILVPPF[GABA(3S-Bn)]L-OH) |  | inactive | Non-toxic | 13.177 | Active | Active |  |  |  |  |  |  |
| CC[C@H](C)[C@H](N)C(=O)N[C@H](C(=O)N[C@@H](CC(C)C)C(=O)N[C@H](C(=O)N1CCC[C@H]1C(=O)N1CCC[C@H]1C(=O)NC[C@@H](CC(=O)N[C@@H](Cc1ccccc1)C(=O)N[C@@H](CC(C)C)C(=O)O)Cc1ccccc1)C(C)C)[C@@H](C)CC (H-IILVPP[GABA(3R-Bn)]FL-OH) | Active | inactive | Non-toxic | 13.383 |  |  | Active |  |  |  |  |  |
| CC[C@H](C)[C@H](N)C(=O)N[C@H](C(=O)N[C@@H](CC(C)C)C(=O)N[C@H](C(=O)N1CCC[C@H]1C(=O)N1CCC[C@H]1C(=O)NC[C@@H](CC(=O)NC[C@@H](CC(=O)N[C@@H](CC(C)C)C(=O)O)Cc1ccccc1)Cc1ccccc1)C(C)C)[C@@H](C)CC (H-IILVPP[GABA(3R-Bn)][GABA(3R-Bn)]L-OH) | Active | inactive | Non-toxic | 14.073 |  |  | Active | Active | 50 | Active |  |  |
| CC[C@H](C)[C@H](N)C(=O)N[C@H](C(=O)N[C@@H](CC(C)C)C(=O)N[C@H](C(=O)N1CCC[C@H]1C(=O)N1CCC[C@H]1C(=O)NC[C@@H](CC(=O)NC[C@H](CC(=O)N[C@@H](CC(C)C)C(=O)O)Cc1ccccc1)Cc1ccccc1)C(C)C)[C@@H](C)CC (H-IILVPP[GABA(3R-Bn)][GABA(3S-Bn)]L-OH) |  | inactive | Non-toxic | 13.085 | Active | Active |  |  |  |  |  |  |
| CC[C@H](C)[C@H](N)C(=O)N[C@H](C(=O)N[C@@H](CC(C)C)C(=O)N[C@H](C(=O)N1CCC[C@H]1C(=O)N1CCC[C@H]1C(=O)NC[C@H](CC(=O)N[C@@H](Cc1ccccc1)C(=O)N[C@@H](CC(C)C)C(=O)O)Cc1ccccc1)C(C)C)[C@@H](C)CC (H-IILVPP[GABA(3S-Bn)]FL-OH) |  | inactive | Non-toxic | 12.69 | Active | Active |  |  |  |  |  |  |
| CC[C@H](C)[C@H](N)C(=O)N[C@H](C(=O)N[C@@H](CC(C)C)C(=O)N[C@H](C(=O)N1CCC[C@H]1C(=O)N1CCC[C@H]1C(=O)NC[C@H](CC(=O)NC[C@@H](CC(=O)N[C@@H](CC(C)C)C(=O)O)Cc1ccccc1)Cc1ccccc1)C(C)C)[C@@H](C)CC (H-IILVPP[GABA(3S-Bn)][GABA(3R-Bn)]L-OH) |  | inactive | Non-toxic | 13.938 |  |  |  |  |  |  |  |  |
| CC[C@H](C)[C@H](N)C(=O)N[C@H](C(=O)N[C@@H](CC(C)C)C(=O)N[C@H](C(=O)N1CCC[C@H]1C(=O)N1CCC[C@H]1C(=O)NC[C@H](CC(=O)NC[C@H](CC(=O)N[C@@H](CC(C)C)C(=O)O)Cc1ccccc1)Cc1ccccc1)C(C)C)[C@@H](C)CC (H-IILVPP[GABA(3S-Bn)][GABA(3S-Bn)]L-OH) |  | inactive | Non-toxic | 13.233 | Active | Active |  |  |  |  |  |  |
| CC[C@H](C)[C@@H]1NC(=O)[C@H](CC(C)C)NC(=O)[C@H](Cc2ccccc2)NC(=O)C[C@@H](Cc2ccccc2)CNC(=O)[C@@H]2CCCN2C(=O)[C@@H]2CCCN2C(=O)[C@H](C(C)C)NC(=O)[C@H](CC(C)C)NC(=O)[C@H]([C@@H](C)CC)NC1=O (cyclo(FLIILVPP[GABA(3R-Bn)])) |  | Active | Dose-dependent effect | 10.033 |  |  |  |  |  |  |  |  |
| CC[C@H](C)[C@@H]1NC(=O)[C@H](CC(C)C)NC(=O)[C@H](Cc2ccccc2)NC(=O)C[C@H](Cc2ccccc2)CNC(=O)[C@@H]2CCCN2C(=O)[C@@H]2CCCN2C(=O)[C@H](C(C)C)NC(=O)[C@H](CC(C)C)NC(=O)[C@H]([C@@H](C)CC)NC1=O (cyclo(FLIILVPP[GABA(3S-Bn)])) |  | Active | Dose-dependent effect | 9.89 |  |  |  |  |  |  |  |  |
| CC[C@H](C)[C@@H]1NC(=O)[C@H](CC(C)C)NC(=O)C[C@@H](Cc2ccccc2)CNC(=O)[C@H](Cc2ccccc2)NC(=O)[C@@H]2CCCN2C(=O)[C@@H]2CCCN2C(=O)[C@H](C(C)C)NC(=O)[C@H](CC(C)C)NC(=O)[C@H]([C@@H](C)CC)NC1=O (cyclo(F[GABA(3R-Bn)]LIILVPP)) |  | Active | Dose-dependent effect | 11.87 |  |  |  |  |  |  |  |  |
| CC[C@H](C)[C@@H]1NC(=O)[C@H](CC(C)C)NC(=O)C[C@H](Cc2ccccc2)CNC(=O)[C@H](Cc2ccccc2)NC(=O)[C@@H]2CCCN2C(=O)[C@@H]2CCCN2C(=O)[C@H](C(C)C)NC(=O)[C@H](CC(C)C)NC(=O)[C@H]([C@@H](C)CC)NC1=O (cyclo(F[GABA(3S-Bn)]LIILVPP)) |  | Active | Non-toxic | 11.63 |  |  |  | Active |  | Active | 42 | 55 |
| CC[C@H](C)[C@@H]1NC(=O)[C@H](CC(C)C)NC(=O)C[C@@H](Cc2ccccc2)CNC(=O)C[C@@H](Cc2ccccc2)CNC(=O)[C@@H]2CCCN2C(=O)[C@@H]2CCCN2C(=O)[C@H](C(C)C)NC(=O)[C@H](CC(C)C)NC(=O)[C@H]([C@@H](C)CC)NC1=O (cyclo(IILVPP[GABA(3R-Bn)][GABA(3R-Bn)]L)) |  | Active | Dose-dependent effect | 9.242 |  |  |  |  |  |  |  |  |
| CC[C@H](C)[C@@H]1NC(=O)[C@H](CC(C)C)NC(=O)C[C@H](Cc2ccccc2)CNC(=O)C[C@@H](Cc2ccccc2)CNC(=O)[C@@H]2CCCN2C(=O)[C@@H]2CCCN2C(=O)[C@H](C(C)C)NC(=O)[C@H](CC(C)C)NC(=O)[C@H]([C@@H](C)CC)NC1=O (cyclo(IILVPP[GABA(3R-Bn)][GABA(3S-Bn)]L)) |  | Active | Dose-dependent effect | 9.605 |  |  |  |  |  |  |  |  |
| CC[C@H](C)[C@@H]1NC(=O)[C@H](CC(C)C)NC(=O)C[C@@H](Cc2ccccc2)CNC(=O)C[C@H](Cc2ccccc2)CNC(=O)[C@@H]2CCCN2C(=O)[C@@H]2CCCN2C(=O)[C@H](C(C)C)NC(=O)[C@H](CC(C)C)NC(=O)[C@H]([C@@H](C)CC)NC1=O (cyclo(IILVPP[GABA(3S-Bn)][GABA(3R-Bn)]L)) |  | Active | Dose-dependent effect | 10.543 |  |  |  |  |  |  |  |  |
| CC[C@H](C)[C@@H]1NC(=O)[C@H](CC(C)C)NC(=O)C[C@H](Cc2ccccc2)CNC(=O)C[C@H](Cc2ccccc2)CNC(=O)[C@@H]2CCCN2C(=O)[C@@H]2CCCN2C(=O)[C@H](C(C)C)NC(=O)[C@H](CC(C)C)NC(=O)[C@H]([C@@H](C)CC)NC1=O (cyclo(IILVPP[GABA(3S-Bn)][GABA(3S-Bn)]L)) |  | Active | Dose-dependent effect | 10.11 |  |  |  |  |  |  |  |  |

Reference: ChEMBL document CHEMBL3352129, “Synthesis and biological activity of cyclolinopeptide A analogues modified with γ(3)-bis(homophenylalanine)” (Eur J Med Chem, 2014)
